Data reported in ChEMBL document CHEMBL4219218, “P3-P4 ureas and reverse carbamates as potent HCV NS3 protease inhibitors: Effective transposition of the P4 hydrogen bond donor” (Bioorg Med Chem Lett, 2018).

Key:
[1] = AUC in Sprague-Dawley rat plasma at 15 mg/kg administered intraduodenally as single dose measured at 4 hrs by LC/MS/MS method; type: ADME, organism-based; set-up: dose 15 mg/kg, time < 4 hr, route intraduodenal
Method in brief: (§1)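 Single intraduodenal dose of 15 mg/kg to rats, n = 2. Plasma and liver exposure measured over a 4 h period, with a 4 h endpoint.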

[2] = Drug level in Sprague-Dawley rat liver at 15 mg/kg administered intraduodenally as single dose measured at 4 hrs by LC/MS/MS method; type: ADME, organism-based; settings: read-out: Drug uptake; method in brief: as §1

SMILES	AUC at 4 h [1]	concentration at 4 h [2]
C=C[C@@H]1C[C@]1(NC(=O)[C@@H]1C[C@@H](Oc2nccc3cc(OC)ccc23)CN1C(=O)[C@@H](NC(=O)OC(C)(C)C)C(C)(C)C)C(=O)NS(=O)(=O)C1CC1	7420 ng·h/mL	64700 ng/g
C=C[C@@H]1C[C@]1(NC(=O)[C@@H]1C[C@@H](Oc2nccc3cc(OC)ccc23)CN1C(=O)[C@@H](NC(=O)NC(C)(C)C)C(C)(C)C)C(=O)NS(=O)(=O)C1CC1	497 ng·h/mL	1110 ng/g
C=C[C@@H]1C[C@]1(NC(=O)[C@@H]1C[C@@H](Oc2nccc3cc(OC)ccc23)CN1C(=O)[C@@H](NC(=O)N[C@H](COC)C(C)(C)C)C(C)(C)C)C(=O)NS(=O)(=O)C1CC1	3280 ng·h/mL	838 ng/g
C=C[C@@H]1C[C@]1(NC(=O)[C@@H]1C[C@@H](Oc2nccc3cc(OC)ccc23)CN1C(=O)[C@@H](NC(=O)N[C@H](C(=O)N1CCN(c2ncccn2)CC1)C(C)(C)C)C(C)(C)C)C(=O)NS(=O)(=O)C1CC1	1630 ng·h/mL	87 ng/g
C=C[C@@H]1C[C@]1(NC(=O)[C@@H]1C[C@@H](Oc2nccc3cc(OC)ccc23)CN1C(=O)[C@@H](NC(=O)N[C@H](C(=O)O)C(C)(C)C)C(C)(C)C)C(=O)NS(=O)(=O)C1CC1	91 ng·h/mL	–
C=C[C@@H]1C[C@]1(NC(=O)[C@@H]1C[C@@H](Oc2nccc3cc(OC)ccc23)CN1C(=O)[C@@H](NC(=O)N[C@H](C(=O)OC(C)(C)C)C(C)(C)C)C(C)(C)C)C(=O)NS(=O)(=O)C1CC1	632 ng·h/mL	4850 ng/g

Other lines, results leading:

AUC at 4 h [1]	concentration at 4 h [2]	SMILES
61 ng·h/mL	7850 ng/g	C=C[C@@H]1C[C@]1(NC(=O)[C@@H]1C[C@@H](Oc2cc(-c3ccccc3)nc3cc(OC)ccc23)CN1C(=O)[C@@H](NC(=O)OC(C)(C)C)C(C)(C)C)C(=O)NS(=O)(=O)C1CC1
–	1240 ng/g	C=C[C@@H]1C[C@]1(NC(=O)[C@@H]1C[C@@H](Oc2cc(-c3ccccc3)nc3cc(OC)ccc23)CN1C(=O)[C@H]([C@@H](C)CC)N(C)C(=O)NC1CCCC1)C(=O)NS(=O)(=O)C1CC1
17 ng·h/mL	72 ng/g	C=C[C@@H]1C[C@]1(NC(=O)[C@@H]1C[C@@H](Oc2cc(-c3ccccc3)nc3cc(OC)ccc23)CN1C(=O)[C@@H](NC(=O)NC(C)(C)C)C(C)(C)C)C(=O)NS(=O)(=O)C1CC1
95 ng·h/mL	3430 ng/g	C=C[C@@H]1C[C@]1(NC(=O)[C@@H]1C[C@@H](Oc2cc(-c3ccccc3)nc3cc(OC)ccc23)CN1C(=O)[C@@H](OC(=O)NC1CCCC1)C(C)(C)C)C(=O)NS(=O)(=O)C1CC1
16 ng·h/mL	1780 ng/g	C=C[C@@H]1C[C@]1(NC(=O)[C@@H]1C[C@@H](Oc2cc(-c3ccccc3)nc3cc(OC)ccc23)CN1C(=O)[C@H]([C@@H](C)CC)N(C)C(=O)NC(C)(C)C)C(=O)NS(=O)(=O)C1CC1
–	430 ng/g	C=C[C@@H]1C[C@]1(NC(=O)[C@@H]1C[C@@H](Oc2cc(-c3ccccc3)nc3cc(OC)ccc23)CN1C(=O)[C@@H](OC(=O)NC(C)C)C(C)(C)C)C(=O)NS(=O)(=O)C1CC1
82 ng·h/mL	3770 ng/g	C=C[C@@H]1C[C@]1(NC(=O)[C@@H]1C[C@@H](Oc2cc(-c3ccccc3)nc3cc(OC)ccc23)CN1C(=O)[C@@H](OC(=O)NC(C)(C)C)C(C)(C)C)C(=O)NS(=O)(=O)C1CC1
32 ng·h/mL	2600 ng/g	C=C[C@@H]1C[C@]1(NC(=O)[C@@H]1C[C@@H](Oc2cc(-c3ccccc3)nc3cc(OC)ccc23)CN1C(=O)[C@@H](NC(=O)N(C)C(C)(C)C)C(C)(C)C)C(=O)NS(=O)(=O)C1CC1
